ChEMBL document CHEMBL5154888 (Eur J Med Chem, 2022)
Active and inactive are the calls of the source. The rule behind the calls is not given here.

Tests used:
[1] = target: Glutamate NMDA receptor; Grin1/Grin2a (Rattus norvegicus, UniProt P35439+Q00959); experiment: Inhibition of eGFP-tagged rat GluN1-1a/GluN2A transfected in human tsA201 cells assessed as inhibition glutamate-induced current measured at -65 mV holding potential applied for 10 secs by whole-cell patch-clamp method; format: cell-based
Glutamate NMDA receptor = experiment: Inhibition of NMDA receptor in NMDA-stimulated rat cerebellar granule neurons assessed as measuring intracellular calcium concentration in presence of glycine by Fura2-AM dye based fluorescence assay; format: cell-based; details: cerebellar granule neurone
in vitro = details: PAMPA
[2] = target: T1, Glutamate NMDA receptor; Grin1/Grin2a (Rattus norvegicus) (UniProt P35439+Q00959); experiment: Inhibition of eGFP-tagged rat GluN1/GluN2A transfected in human tsA201 cells assessed as blockade of glycine/NMDA-induced current at 10 uM treated for 40 secs measured at -60 mV holding potential after returning from +60 mV application for 5 secs by whole-cell patch-clamp method relative to control; format: cell-based; details: time 45.0 sec
[3] = target: T1, Glutamate NMDA receptor; Grin1/Grin2a (Rattus norvegicus); experiment: Inhibition of eGFP-tagged rat GluN1/GluN2A transfected in human tsA201 cells assessed as blockade of glycine/NMDA-induced current at 10 uM treated for 40 secs measured at +60 mV holding potential applied for 5 secs by whole-cell patch-clamp method relative to control; format: cell-based; details: time 45.0 sec
Procedure, shortened: (§1)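 tsA201 cells transfected with rat GluN1, rat GluN2A and eGFP (0.5:1:1); dl-APV 200 μM added at transfection. Whole-cell recording at rt, held at −60 mV. Agonist is 100 μM NMDA + 10 μM glycine; blocker at 10 μM applied by piezo until steady state. A 5 s jump to +60 mV is made during block and again after blocker washout. Block is computed from steady-state current ratios, and recovery as current after removal over current before application.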

[4] = target: T1, Glutamate NMDA receptor; Grin1/Grin2a (Rattus norvegicus); experiment: Inhibition of eGFP-tagged rat GluN1/GluN2A transfected in human tsA201 cells assessed as weighted time constant for blockade of glycine/NMDA-induced current at 10 uM at 1 sec by whole-cell patch-clamp method; format: cell-based
[5] = target: T1, Glutamate NMDA receptor; Grin1/Grin2a (Rattus norvegicus); experiment: (§2) Inhibition of eGFP-tagged rat GluN1/GluN2A transfected in human tsA201 cells assessed as recovery of glycine/NMDA-induced current at 10 uM treated for 40 secs followed by application of +60 mV holding potential for 5 secs measured after 40 secs of compound removal by whole-cell patch-clamp method relative to control; format: cell-based; details: time 85.0 sec; procedure, shortened: as §1
[6] = target: T1, Glutamate NMDA receptor; Grin1/Grin2a (Rattus norvegicus); experiment: as §2, with “assessed as weighted time constant for recovery of” for “assessed as recovery of”, “patch-clamp method” for “patch-clamp method relative to control”; format: cell-based; details: time 85.0 sec
Caenorhabditis elegans [7] = experiment: Effect on locomotory activity in transgenic Caenorhabditis elegans CL2006 model of paralysis assessed as reduction in defective locomotion by measuring motor index at 0.1 to 10 uM by motor behaviour assay; format: functional, organism-based; details: dose 0.1-10 µM
Procedure, shortened: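 C. elegans CL2006 (constitutive human Aβ1–42), synchronised by hypochlorite and hatched as L1. Compounds in DMSO diluted into water, 1% DMSO final; tested at 0.1–10 μM. Treatment in liquid culture, 25–30 L1 worms per well with inactivated OP50, 4 days at 20 °C. Defective locomotion scored as motor index; N2 is the reference strain.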

Caenorhabditis elegans [8] = experiment: Neuroprotective activity against transgenic Caenorhabditis elegans CL2355 assessed as A-beta aggregration-induced reversal of disrupted chemotaxis behaviour by measuring chemotaxis index at […] treated for 72 hrs followed by compound washout and odorant addition for 1 hr; format: functional, organism-based; details: dose 1.5 µM
Mus musculus [9] = experiment: Recovery of cognitive function in 5XFAD transgenic AD mouse model assessed as long term memory by measuring increase in discrimination index at 5 mg/kg/day, po for 4 weeks measured after 5 days of habituation by novel object recognition test; format: functional, organism-based; details: time 33.0 day
Procedure, shortened: (§3)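 5XFAD mice, 6 months old, treated at 5 mg/kg/day for 4 weeks; n = 8–11 per group, with WT controls. Novel object recognition test: discrimination index from exploration time of novel versus familiar object, tested at 2 h (short-term) and 24 h (long-term).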

Mus musculus [10] = experiment: Recovery of cognitive function in 5XFAD transgenic AD mouse model assessed as short term memory by measuring increased discrimination index at 5 mg/kg/day, po for 4 weeks measured after 4 days of habituation by novel object recognition test; format: functional, organism-based; details: time 32.0 day; procedure, shortened: as §3
Mus musculus [11] = experiment: Upregulation of phosphorylated-Fyn levels in hippocampus of 5XFAD transgenic AD mouse model at 5 mg/kg, po by Western blot analysis; format: functional, organism-based
Procedure, shortened: (§4)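 5XFAD mice treated at 5 mg/kg/day for 4 weeks, n = 3–4 per group. Western blot quantifies GluN2A, PSD95, calbindin, p-Fyn/Fyn, p-GluN2B(Tyr1472)/GluN2B, and nuclear versus cytosolic p-CREB ratio. Values normalised to WT as 100%.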

Mus musculus [12] = experiment: Upregulation of phosphorylated-GluN2B levels at Tyr1472 residue in hippocampus of 5XFAD transgenic AD mouse model at 5 mg/kg, po by Western blot analysis; format: functional, organism-based; procedure, shortened: as §4
Mus musculus [13] = experiment: Upregulation of calbindin D-28K levels in hippocampus of 5XFAD transgenic AD mouse model at 5 mg/kg, po by Western blot analysis; format: functional, organism-based; procedure, shortened: as §4
Mus musculus [14] = experiment: Upregulation of PSD in hippocampus of 5XFAD transgenic AD mouse model at 5 mg/kg, po by Western blot analysis; format: functional, organism-based; procedure, shortened: as §4

For `CNC1(c2ccccc2Cl)CCCCC1=O` (centres undefined) [KETAMINE], the IC50 [1] was 1 µM.
`CC(=O)c1ccc2c(c1)C1CC3(C)CC2CC(N)(C1)C3` (centres undefined) gave an IC50 (Glutamate NMDA receptor) of 323 µM.
For `CCn1cc(C(=O)O)c(=O)c2cc(F)c(N3CCNC(C)C3)c(F)c21` (centres undefined) [LOMEFLOXACIN], the Papp (in vitro) was 0.86 ×10⁻⁶ cm/s.
In the case of `CC12CC3CC(N)(CC(C1)c1cc([N+](=O)[O-])ccc13)C2` (centres undefined), the IC50 (Glutamate NMDA receptor) is reported as 164 µM.
In the case of `CC12CC3CC(C)(C1)CC(N)(C3)C2`, the inhibition [2] is reported as 86.2%, the inhibition [3] is reported as -3.9% and the inhibition [4] is reported as “Active”. For the same compound, the inhibition [5] was 93.6%, the TIME [6] was 0.00178 h and the Activity (Caenorhabditis elegans [7]) was “Active”. For the same compound, the Activity (Caenorhabditis elegans [8]) was “Active”, the Activity (Mus musculus [9]) was “Active” and the Activity (Mus musculus [10]) was “Active”. The Activity (Mus musculus [11]) was “Active”, the Activity (Mus musculus [12]) was “Active” and the Activity (Mus musculus [13]) was “Active”. For the same compound, the Activity (Mus musculus [14]) was “Active”.
Work on `COc1cc2c(cc1OC)C1CC3(C)CC2CC(N)(C1)C3` yielded an IC50 (Glutamate NMDA receptor) of 517 µM.
In the case of `CN(C)C12CC3CC(C)(CC(C1)c1cc([N+](=O)[O-])ccc13)C2` (centres undefined), the IC50 (Glutamate NMDA receptor) is reported as 309 µM.
